Assay outcomes (PubChem)
Rows were chosen to be rich in hits. Some 0.41% of all compounds tested hit in one or more screens of this group.
S1P3 antagonist – antagonists of human S1P3 receptor; CHO S1P3 NFAT-BLA reporter, FRET fluorescence, antagonist mode; 170,000 tested, 0.27% active; AID 485; inhibition, % at 4.98 µM; Q99500;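 active means inhibition above the plate cutoff, the mean inhibition of test wells on that plate plus 3 SD, cut at about 28% in these data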;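 further: cells challenged with S1P at its EC80 of 0.8 µM; blue over green emission ratio from cleaved BLA substrate after 4 h stimulation; 0% = S1P-stimulated wells and 100% = unstimulated DMSO-only wells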
Target sequence (Q99500 whole entry, looked up): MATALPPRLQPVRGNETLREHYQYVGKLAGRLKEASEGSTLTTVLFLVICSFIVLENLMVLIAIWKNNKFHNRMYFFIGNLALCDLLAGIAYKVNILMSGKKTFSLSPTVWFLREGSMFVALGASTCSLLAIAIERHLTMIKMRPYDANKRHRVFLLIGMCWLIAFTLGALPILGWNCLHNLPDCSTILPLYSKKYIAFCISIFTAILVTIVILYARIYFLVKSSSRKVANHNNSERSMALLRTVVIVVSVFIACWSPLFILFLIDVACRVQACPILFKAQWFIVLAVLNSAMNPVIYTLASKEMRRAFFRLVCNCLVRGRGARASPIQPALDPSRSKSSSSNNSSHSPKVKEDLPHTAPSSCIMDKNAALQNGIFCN
T cell modulator – modulates CD8 T cell binding to vesicles; 2C CD8+ T cell-vesicle binding, flow cytometry; active compounds read low; response (vesicle binding), % at 7 µM; 330,000 tested, 0.068% active;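 active means response, share of CD8 T cells binding vesicles, and their 90th percentile fluorescence all below set limits, cut at about 80% in these data, passing the limit was not always enough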;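 further: values below 100% mean blocked vesicle binding to the CD8+ T cells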
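Test system: purified 2C TCR transgenic mouse naive CD8+ T cells. Probe or stimulus: QL9-peptide-loaded Drosophila micro-vesicles bearing Ld, ICAM-1 and B7-1. Incubation: binding step 1.5 h, 37 °C, antibody labelling 20 min, ice. Measured by: flow cytometry of vesicle-bound cells.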
Yeast superoxide – caloric restriction mimetics inhibiting age-related superoxide in yeast | S. cerevisiae aged cells, superoxide DHE fluorescence; active compounds read low | superoxide response (% of plate mean), % at 10 µM | 330,000 tested, 0.18% active;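 active means superoxide response under a set limit, about three screen SD below normal, cut at about 65% in these data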;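 further: yeast aged for seven days with compound at 30 °C before DHE staining; 100% = average MFI of all compound-treated wells on the plate with controls excluded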
Active calls of the source: *; i = inactive; x = no result given.

SMILES | S1P3 antagonist | T cell modulator | Yeast superoxide
O=C(NCc1ccc(Cl)cc1)c1ccc(CNc2c(N3CCCC3)c(=O)c2=O)cc1 | 8 | 0.0* | 96
O=C(Nc1ccc2cccnc2c1)c1ccc(Br)cc1 | x | 177 | 100
O=C(COc1ccccc1)N[C@@H]1c2ccccc2CC[C@@H]1O | x | x | 83
COC(=O)C(CC(C)C)NC(=O)C(N)Cc1ccccc1 (stereo not given) | x | 262 | 91
O=C(OCC(=O)N1CCc2ccccc21)c1ccccc1F | x | 635 | 74
Cc1ccn(S(=O)(=O)c2ccc(N3CCCC3=O)cc2)n1 | x | 252 | 97
O=C(CN1CCN(C(C(=O)Nc2ccc(Cl)cc2C(F)(F)F)c2ccccc2)CC1)NC1CC1 (stereo not given) | x | 298 | 105
Cc1cc2oc(=O)cc(CN3CCOCC3)c2c(C)c1Cl | x | 176 | 91
CCOC(=O)CN(C(=O)c1snc(C(N)=O)c1N)C(C(=O)NC1CCCCC1)c1ccc(F)cc1 (stereo not given) | x | 426 | 100
Cc1cc(-c2nnc(SCC(=O)Nc3ccc(C(F)(F)F)cc3)n2C)no1 | -6 | i | 113
CC(=O)N1c2ccc(S(=O)(=O)NCC3CCC(C(=O)NCc4ccco4)CC3)cc2CC1C (stereo not given) | x | 284 | 104
CCCCNC(=O)c1cnc2n(c1=O)CCS2 | 5 | 26* | 104
Cc1cc(C)c(NC(=O)CNC(=O)c2ccc3c(=O)n4c(nc3c2)CCC4)c(C)c1 | x | 0 | 106
Cc1cccc(C)c1NC(=O)CN(C)C(=O)c1ccc2c(=O)n3c(nc2c1)CCC3 | x | 403 | 65*
C/C(Cn1nc([N+](=O)[O-])cc1C)=N\NC(=O)COc1ccccc1[N+](=O)[O-] | 0 | 649 | 104
Cc1ccc(C2=NS(=O)(=O)N(C)C(C(=O)NC3CCCC3)=C2)cc1 | x | 274 | 85
CCC(C)N1CCC2(CC1)N=c1c(c3c4c5c(C)c(O)c3c(O)c1=NC(=O)C(C)=CC=C[C@H](C)[C@H](O)[C@@H](C)[C@@H](O)[C@@H](C)[C@H](OC(C)=O)[C@H](C)[C@@H](OC)C=CO[C@@](C)(O5)C4=O)N2 (stereo not given in full) | x | 483 | 72
CC(Oc1ccccc1Cl)C(=O)Nc1ccc(S(=O)(=O)N2CCCC2)cc1 (stereo not given) | x | 53 | 97
CCN(CC)S(=O)(=O)c1ccc2[nH]c(=O)c3ccccc3c2c1 | x | 158 | 101
Cc1cc[n+](CC[n+]2ccc(C)cc2)cc1 | x | 705 | 99
O=C(COC(=O)CNC(=O)c1ccccc1F)NC1CC1 | x | 277 | 109
CO[C@H]1C=CO[C@@]2(C)Oc3c(C)c(O)c4c(O)c(c5c(c4c3C2=O)NC2(CCN(CC(C)C)CC2)N=5)=NC(=O)C(C)=CC=C[C@H](C)[C@H](O)[C@@H](C)[C@@H](O)[C@@H](C)[C@H](OC(C)=O)[C@@H]1C | -18 | 405 | 62*
Cc1nc2ccccc2n1S(=O)(=O)c1cc(C(=O)O)ccc1Cl | x | 187 | 87
CC(C)CCNC(=O)c1cn(CC(C)C)c(=O)c2c1c1ccccc1n2C | x | 182 | 101
COc1ccc(NC(=O)Nc2c(O)ccc3ccccc23)cc1 | x | 39* | 105
SMILES | S1P3 antagonist | T cell modulator | Yeast superoxide
CCOc1ccc(NC(=O)CN(C)C(=O)CSCc2ccc(C)cc2)cc1OCC | x | 168 | 100
CCN1C(=O)[C@H]2[C@@H](c3ccc(C)cc3)N3C(=O)N(c4ccc(OC)cc4)C(=O)[C@@]3(C)[C@H]2C1=O | x | 751 | 105
CCOCCCNC(=O)C(NC(=O)c1ccc(NC(C)=O)cc1)c1ccccc1 (stereo not given) | -14 | i | 61*
C=CC(=O)Nc1sc2c(c1C(N)=O)CCCC2 | x | 432 | 82
CCN(CC)S(=O)(=O)c1ccc2c3c(cccc13)C(=O)N2 | 16 | 0.0* | 97
COc1cc(OC)c(-n2cc(-c3ccc(OC)c(OC)c3)[nH]c2=S)cc1Cl | x | 165 | 96
Cc1cc(Cl)c(OCCCSc2nc(C)cc(=O)[nH]2)c(Br)c1 | x | 74* | 116
CCOC(=O)c1sc2nc(NC(=O)c3cccs3)sc2c1C | 70* | x | x
CCOC(=O)N1CCN(C(=O)c2ccc(CS(=O)Cc3ccccc3Cl)o2)CC1 (stereo not given) | x | 139 | 83
S=C(NCc1ccncc1)Nc1cccc(Cl)c1 | 2 | 362 | 101
CSC1=NCCN1C(=O)Cc1ccc(Cl)cc1 | 66* | i | 97
CCOC(=O)C1CCN(C(=O)COC(=O)CNC(=O)c2ccc(C(C)(C)C)cc2)CC1 | x | 387 | 98
CCOC(=O)c1ccc(NC(=O)CCNS(=O)(=O)c2cccs2)cc1 | x | 809 | 108
O=C(CCN1CCN(c2ccccn2)CC1)Nc1ccc(F)cc1 | -5 | 292 | 104
CCn1c(SCC(=O)NCC2CCCO2)nnc1-c1c[nH]c2ccccc12 (stereo not given) | -6 | 0.0* | 75
CC(NCc1ccccc1Cl)C(=O)Nc1ccc(S(=O)(=O)N2CCCC2)cc1 (stereo not given) | -13 | 0.0* | 93
